Test results as given in ChEMBL document CHEMBL2034936, “Discovery and extensive in vitro evaluations of NK-HDAC-1: a chiral histone deacetylase inhibitor as a promising lead” (J Med Chem, 2012).
≈ marks a conversion by molar mass, not a printed value. Calls of active or inactive are those of the source. No cut-off for these calls is given here.

Legend:
[1] = molecular target: Histone deacetylase (Homo sapiens) (UniProt Q13547+O15379+Q9UBN7+Q92769+Q9UQL6+Q8WUI4+Q9BY41+Q96DB2+P56524+Q9UKV0+Q969S8); test: Inhibition of HDAC in human MDA-MB-231 cells assessed as stimulation of histone H3 acetylation at 5 uM incubated for 24 hrs by Western blot; assay type: cell-based
Procedure, shortened: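 MDA-MB-231 cells in 35-mm dishes, dosed 24 h at graded concentrations, then trypsinized and PBS-washed. Lysed in RIPA (50 mM Tris-HCl pH 7.5, protease and phosphatase inhibitors) for 30 min at 4 °C, then cleared at 12,000g. Lysate, 60 μg protein by BCA, run on SDS-PAGE and PVDF. Blotted with anti-acetyl-histone H3 and HRP anti-rabbit, read by ECL.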

[2] = system: EKVX; test: cells; assay type: functional; conditions: Homo sapiens, 72 h
[3] = system: HOP-92; test: cells; assay type: functional; conditions: Homo sapiens, HOP-92, 72 h
[4] = system: NCI-H522; test: cells; assay type: functional; conditions: Homo sapiens, NCI-H522, 72 h
[5] = system: COLO 205; test: Growth inhibition of human COLO205 cells after 72 hrs by MTS assay; assay type: functional; conditions: COLO 205, 72 h
[6] = system: HCT-116; test: Growth inhibition of human HCT116 cells after 72 hrs by MTS assay; assay type: functional; conditions: HCT-116, 72 h
[7] = system: HCT-15; test: cells; assay type: functional; conditions: Homo sapiens, HCT-15, 72 h
[8] = system: KM12; test: cells; assay type: functional; conditions: Homo sapiens, KM12, 72 h
[9] = system: SW-620; test: cells; assay type: functional; conditions: Homo sapiens, SW-620, 72 h
[10] = system: IGROV-1; test: cells; assay type: functional; conditions: Homo sapiens, IGROV-1, 72 h
[11] = system: OVCAR-3; test: cells; assay type: functional; conditions: Homo sapiens, OVCAR-3, 72 h
[12] = system: OVCAR-8; test: cells; assay type: functional; conditions: Homo sapiens, OVCAR-8, 72 h
[13] = cells; assay type: functional; conditions: Homo sapiens, NCI/ADR-RES, 72 h
[14] = system: SF-268; test: cells; assay type: functional; conditions: Homo sapiens, SF-268, 72 h
[15] = system: SF-539; test: cells; assay type: functional; conditions: Homo sapiens, SF-539, 72 h
[16] = system: MDA-MB-435; test: cells; assay type: functional; conditions: Homo sapiens, MDA-MB-435, 72 h
[17] = system: UACC-257; test: cells; assay type: functional; conditions: Homo sapiens, UACC-257, 72 h
[18] = system: UACC-62; test: Growth inhibition of human UACC62 cells after 72 hrs by MTS assay; assay type: functional; conditions: UACC-62, 72 h
[19] = system: A498; test: cells; assay type: functional; conditions: Homo sapiens, A498, 72 h
[20] = system: RXF 393; test: cells; assay type: functional; conditions: Homo sapiens, RXF 393, 72 h
[21] = system: SN12C; test: cells; assay type: functional; conditions: Homo sapiens, 72 h
[22] = Solubility in pH 7.4 PBS buffer; assay type: physicochemical
[23] = Lipophilicity, log D of the compound in pH 7.4 PBS buffer; assay type: physicochemical
[24] = Efflux ratio, ratio of apparent permeability from basolateral to apical side over apparent permeability from apical to basolateral side in human Caco2 cells at 10 uM; assay type: ADME, cell-based; conditions: Caco-2
Procedure, shortened: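 Caco-2 monolayers, test compound at 10 μM. Apparent permeability measured in both directions, apical to basolateral and basolateral to apical. Efflux ratio = P_app B to A / P_app A to B. Run by a contract lab following published methods. Mean of three independent triplicate experiments.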

Q: For `CC(C)[C@@H](c1nc2ccccc2o1)n1cc(/C=C/C(=O)NO)nn1`, which “histone H3 acetylation activity (active/not active)” value [1] is on record?
A: Its value is “Active”.

Q: What about the GI50 [2] of the same molecule?
A: The GI50 was 240 nM.

Q: What about the GI50 [3] of the same molecule?
A: Its GI50 is 10 nM.

Q: And the GI50 [4]?
A: The GI50 was 13 nM.

Q: What about the GI50 [5] of the same molecule?
A: The GI50 was 140 nM.

Q: And the GI50 [6]?
A: Its GI50 is 38 nM.

Q: What about the GI50 [7] of the same molecule?
A: The GI50 was 470 nM.

Q: What about the GI50 [8] of the same molecule?
A: Its GI50 is 230 nM.

Q: What about the GI50 [9] of the same molecule?
A: The GI50 was 130 nM.

Q: And the GI50 [10]?
A: Its GI50 is 56 nM.

Q: What about the GI50 [11] of the same molecule?
A: Its GI50 is 220 nM.

Q: What about the GI50 [12] of the same molecule?
A: Its GI50 is 84 nM.

Q: And the GI50 [13]?
A: The GI50 was 27 nM.

Q: What about the GI50 [14] of the same molecule?
A: The GI50 was 330 nM.

Q: What about the GI50 [15] of the same molecule?
A: The GI50 was 240 nM.

Q: What about the GI50 [16] of the same molecule?
A: Its GI50 is 91 nM.

Q: What about the GI50 [17] of the same molecule?
A: The GI50 was 88 nM.

Q: And the GI50 [18]?
A: Its GI50 is 140 nM.

Q: And the GI50 [19]?
A: The GI50 was 180 nM.

Q: What about the GI50 [20] of the same molecule?
A: Its GI50 is 180 nM.

Q: What about the GI50 [21] of the same molecule?
A: Its GI50 is 360 nM.

Q: What about the solubility [22] of the same molecule?
A: Its solubility is 20 µg/mL (≈ 61.1 µM).

Q: And the logD [23]?
A: The logD was 2.

Q: What about the efflux ratio at 10 µM [24] of the same molecule?
A: The efflux ratio at 10 µM was 1.15.
